Reference: PMC2855844 (Cancer immunology, immunotherapy : CII, 2009)
Entries after “also recorded” stand apart in the source; their conditions may differ.

How the values were obtained:
[1] = target: H2-K^d (Mus musculus, UniProt P01902); test: MHC stabilization assay; format: binding; conditions: T2-K^d cells, 37°C, MFI with anti-H2-K^d mAb and FITC-conjugated anti-mouse IgG
How it was run: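 Peptide-pulsed T2-Kd cells were kept at 37°C, then stained with anti-H2-Kd mAb (HB159) and FITC-conjugated anti-mouse IgG. Surface Kd was read as mean fluorescence intensity. Reference samples were unpulsed cells and peptide-pulsed cells held at 4°C.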

[2] = system: Meth A-specific CTL; format: cell-based, mouse; conditions: E/T ratio 6:1, 4 h ^51Cr-release
How it was run: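 Targets were T2-Kd cells pulsed with peptide, labeled with Na51CrO4, and plated at 1 × 10^3 per well. Meth A-specific CTL (cloned CD3+CD4−CD8+NK-1.1− line from Meth A-immune BALB/c mice) were added at E:T 6:1. Release was measured over 4 h and expressed as % specific lysis.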

[3] = system: human CD8^+ T cells; test: in vitro stimulation of human CD8^+ T cells; format: cell-based; conditions: preliminary findings; listed as Hsd17b12^114T peptide
[4] = T2-K^d cells pulsed with peptide

H2-K^d, sequence (P01902 whole entry, looked up): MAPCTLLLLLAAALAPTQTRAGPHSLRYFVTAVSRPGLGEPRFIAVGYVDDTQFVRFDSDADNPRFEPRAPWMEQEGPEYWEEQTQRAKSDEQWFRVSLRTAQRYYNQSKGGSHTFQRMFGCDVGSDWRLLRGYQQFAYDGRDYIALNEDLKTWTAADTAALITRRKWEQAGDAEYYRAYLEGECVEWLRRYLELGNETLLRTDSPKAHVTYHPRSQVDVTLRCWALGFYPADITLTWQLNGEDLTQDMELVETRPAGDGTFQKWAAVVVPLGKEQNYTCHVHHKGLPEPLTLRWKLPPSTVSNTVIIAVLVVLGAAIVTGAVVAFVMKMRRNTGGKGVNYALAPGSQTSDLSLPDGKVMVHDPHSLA

Sequence | affinity for H2-K^d molecules [1] | affinity of Meth A CTL for peptide [2, 4] | recognition by Meth A-specific CTL (in words) [2, 4] | fold higher affinity of Meth A CTL (TYDKIKTGL vs IYDKIKTGL) ([2]; TYDKIKTGL over IYDKIKTGL, T2-K^d cells) [×] | immunogenicity, stimulation of human CD8^+ T cells in vitro [3]
TYDKIKTGL | ~ 1 × 10^−8 M | ~ 1 × 10^−10 M | recognized by the Meth A-specific CTL | 100 | immunogenic; also recorded: can induce effectors cross-reactive against the HSD17B12_114–122 peptide, naturally presented by human tumor cell lines
IYDKIKTGL | ~ 1 × 10^−8 M | < 1e-08 M |  |  | 
